Source: PMC4126877 (Molecular cancer therapeutics, 2014)
“And” between values parts separate entries of the source, which are not always exact repeats. Equal values may be shown once. Read-outs that look alike come from different tables or passages of the source.

Key:
Chk2 = settings: cited from earlier work
[1] = target: endogenous human TDP1 from whole cell extracts (DT40 hTDP1) (Homo sapiens, UniProt Q9NUW8); assay: Whole cell extract; type: biochemical
recombinant TDP1 = recombinant TDP1 (Homo sapiens, UniProt Q9NUW8); assay: Recombinant TDP1 gel-based assay; type: biochemical
recombinant TDP1, sequence (Q9NUW8 whole entry): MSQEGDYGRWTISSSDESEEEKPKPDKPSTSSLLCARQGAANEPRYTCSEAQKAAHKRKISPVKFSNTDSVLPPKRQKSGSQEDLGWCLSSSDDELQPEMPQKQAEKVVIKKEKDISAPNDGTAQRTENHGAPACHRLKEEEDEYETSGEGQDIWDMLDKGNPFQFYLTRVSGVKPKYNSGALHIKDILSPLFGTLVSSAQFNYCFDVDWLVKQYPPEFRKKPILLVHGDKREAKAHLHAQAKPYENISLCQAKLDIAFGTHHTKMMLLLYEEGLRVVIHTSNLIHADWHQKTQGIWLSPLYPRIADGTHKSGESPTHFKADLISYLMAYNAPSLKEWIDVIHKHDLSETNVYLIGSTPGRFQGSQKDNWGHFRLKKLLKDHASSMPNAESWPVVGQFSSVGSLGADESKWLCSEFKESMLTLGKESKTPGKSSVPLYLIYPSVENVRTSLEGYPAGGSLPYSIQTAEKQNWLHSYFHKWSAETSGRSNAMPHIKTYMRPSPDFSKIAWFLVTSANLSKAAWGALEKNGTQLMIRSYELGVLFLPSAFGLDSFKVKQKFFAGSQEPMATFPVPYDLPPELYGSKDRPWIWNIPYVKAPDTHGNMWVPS
Method in brief: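 Gel-based cleavage assay: 1 nM 5′-[32P]-labeled single-stranded oligonucleotide with a 3′-phosphotyrosine (N14Y) incubated with 10 pM recombinant TDP1, ± inhibitor, 15 min, room temperature. Parallel reactions in HTS buffer: 1X PBS pH 7.4, 80 mM KCl, 0.01% Tween-20. Gels dried, PhosphorImager-scanned, quantified by densitometry.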

DT40 hTDP1 cells = type: cell-based; settings: 72 h
recombinant human TDP2 = target: T1, recombinant human TDP2 (Homo sapiens, UniProt O95551); assay: Recombinant TDP2 counter-screening assay; type: biochemical; settings: for activity against TDP2 (in words): tested up to 111 µM
T1 sequence (O95551 1-362): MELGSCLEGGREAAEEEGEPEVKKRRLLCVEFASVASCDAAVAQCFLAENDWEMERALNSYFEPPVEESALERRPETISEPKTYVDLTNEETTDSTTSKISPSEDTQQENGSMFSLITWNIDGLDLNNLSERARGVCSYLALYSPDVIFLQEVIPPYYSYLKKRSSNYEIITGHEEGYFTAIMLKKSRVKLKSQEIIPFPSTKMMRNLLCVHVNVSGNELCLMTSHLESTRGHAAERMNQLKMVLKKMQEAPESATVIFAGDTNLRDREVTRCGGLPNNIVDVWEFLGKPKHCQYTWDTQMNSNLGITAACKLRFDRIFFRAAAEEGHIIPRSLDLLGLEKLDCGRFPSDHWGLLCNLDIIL
Method in brief: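 Counter-screen: 1 nM α32P-cordycepin-3′-labeled 18-mer single-stranded oligonucleotide incubated with 25 pM recombinant human TDP2, ± inhibitor, 15 min, room temperature. Reactions terminated and processed as the TDP1 gel assays: gel run, PhosphorImager exposure, densitometry.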

[2] = read-out: IC50 TDP1 REC, recombinant TDP1, WCE buffer

endogenous human TDP1 from whole cell extracts (DT40 hTDP1), sequence (Q9NUW8 whole entry): as the sequence (Q9NUW8 whole entry) above

In the case of CN[C@@H]1C[C@H]2O[C@@](C)([C@@H]1OC)n1c3ccccc3c3c4c(c5c6ccccc6n2c5c31)C(=O)N[C@H]4O [7-hydroxystaurosporine (UCN-01), 7-hydroxystaurosporine], the “inhibition of Chk2 purified from cell extract by immunoprecipitation” value (Chk2) is listed as “found to inhibit” and the “inhibition of recombinant Chk2 enzyme” value (Chk2) is listed as “ineffective”.
In the case of O=C(O)c1ccc(-c2ccc(C=C3NC(=O)N(Cc4ccccc4F)C3=O)o2)cc1 [JLT048, 4-(5-[{[1-(2-fluorobenzyl)-2,5-dioxo-4-imidazolidinylidene]methyl]}-2furyl)benzoic acid], the IC50 ([1]; IC50 TDP1 WCE, WCE buffer) is reported as 115 µM and 148 µM, the IC50 (recombinant TDP1) is reported as 7.7 ± 1.8 µM and the “inhibition of REC-TDP1 (in words)” value (recombinant TDP1) is reported as “inhibited REC-TDP1 at low micromolar concentrations”. For the same compound, the cytotoxicity (DT40 hTDP1 cells) was “did not exhibit any cytotoxicity”, the “synergistic effect in combination with CPT” value (DT40 hTDP1 cells) was “no synergistic effect” and the IC50 (recombinant human TDP2) was 32 ± 10 µM. For the same compound, the “activity against TDP2 (in words)” value (recombinant human TDP2) was “also inhibited TDP2, albeit with higher IC50 values”.
With Cc1ccc(Nc2nn3c(=O)c4ccccc4nc3s2)cc1C [NCGC00183674] the IC50 ([1]; read-out: IC50 TDP1 WCE, WCE buffer) was 51 µM and 59 µM, the “inhibition of REC-TDP1 (in words)” value (recombinant TDP1) was “inhibited REC-TDP1 at low micromolar concentrations” and the IC50 (recombinant TDP1; [2]) was 12.1 ± 1.7 µM. For the same compound, the cytotoxicity (DT40 hTDP1 cells) was “did not exhibit any cytotoxicity”, the “synergistic effect in combination with CPT” value (DT40 hTDP1 cells) was “no synergistic effect” and the “selectivity for TDP1 versus TDP2” value (recombinant human TDP2) was “higher selectivity for TDP1”. For the same compound, the IC50 (recombinant human TDP2; read-out: IC50 TDP2 REC, recombinant TDP2) was greater than 111 µM and the “activity against TDP2 (in words)” value (recombinant human TDP2) was “only marginal activity against TDP2 at 111 µM”.
With O=c1c2ccccc2nc2sc(Nc3ccc4c(c3)CCC4)nn12 [NCGC00183964] the “reduction in potency, WCE buffer vs HTS buffer” value (recombinant TDP1; REC-TDP1) was 25 fold and the IC50 (recombinant TDP1; [2]) was 81 µM.
